Reference: ChEMBL document CHEMBL3259518, “Semisynthesis, ex vivo evaluation, and SAR studies of coumarin derivatives as potential antiasthmatic drugs” (Eur J Med Chem, 2014)

Legend:
Format in all cases: functional
[1] = Antiasthamic activity in Wistar rat tracheal ring assessed as reversal of carbachol-induced contraction at 0.1 to 500 uM relative to control; conditions: Trachea
Outline: (§1)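 Tracheas from male Wistar rats (250–300 g) were cleaned and cut into 4–5 mm rings of 2–3 cartilages each. Tension was recorded with force transducers. After equilibration, rings were contracted with 1 µM carbachol and washed every 40 min for 2 h. Cumulative concentration–response curves followed carbachol contraction, with relaxation taken from tone before vs after addition. Theophylline (1.67–550 µM) was the positive control. Six animals per group; EC50 and Emax came from nonlinear curve fitting.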

[2] = Antiasthamic activity in Wistar rat tracheal ring assessed as reversal of carbachol-induced contraction; conditions: Trachea; outline: as §1
Trachea = experiment: Potency index, ratio of theophylline EC50 to compound EC50 for antiasthamic activity in Wistar rat tracheal ring assessed as reversal of carbachol-induced contraction

Row | Structure (SMILES) | Emax [1] | EC50 [2] | Ratio EC50 (Trachea)
1 | CC(=O)Oc1ccc2c(C)cc(=O)oc2c1 | 62% | 360 µM | –
2 | Cc1cc(=O)oc2cc(OC(=O)c3ccccc3)ccc12 | 34% | – | –
3 | O=C(Oc1ccc2ccc(=O)oc2c1)c1ccccc1 | 26% | – | –
4 | CCOC(=O)COc1ccc2c(C)cc(=O)oc2c1 | 70% | 200 µM | –
5 | CCOc1ccc2c(C)cc(=O)oc2c1 | 100% | 80 µM | –
6 | CCOC(=O)COc1ccc2ccc(=O)oc2c1 | 31% | – | –
7 | CCOc1cc2ccc(=O)oc2cc1OCC | 100% | 42 µM | 4
8 | CCCOc1cc2ccc(=O)oc2cc1OCCC | 100% | 89 µM | –
9 | CC(=O)Oc1cc2ccc(=O)oc2cc1OC(C)=O | 77% | 231 µM | –
10 | O=C(Oc1cc2ccc(=O)oc2cc1OC(=O)c1ccccc1)c1ccccc1 | 12% | – | –
11 | CCOC(=O)COc1cc2ccc(=O)oc2cc1OCC(=O)OCC | 33% | – | –
12 | CCCOc1ccc2c(C)cc(=O)oc2c1 | 100% | 267 µM | –
13 | CC(=O)Oc1ccc2ccc(=O)oc2c1 [7-ACETOXYCOUMARIN] | 16% | – | –
14 | CCCOc1ccc2ccc(=O)oc2c1 [7-PROPOXYCOUMARIN] | 100% | 133 µM | –
15 | O=c1ccc2cc(O)c(O)cc2o1 [ESCULETIN] | 47.9% | – | –
16 | CCOc1ccc2ccc(=O)oc2c1 [ETHOXYCOUMARIN] | 100% | 245 µM | –
17 | COc1ccc2ccc(=O)oc2c1 [HERNIARIN] | 100% | 244 µM | –
18 | COc1ccc2c(C)cc(=O)oc2c1 [HYMECROMONE METHYL ETHER] | 100% | 230 µM | –
19 | Cc1cc(=O)oc2cc(O)ccc12 [HYMECROMONE] | 90% | 260 µM | –
20 | COc1cc2ccc(=O)oc2cc1OC [SCOPARONE] | 100% | 80 µM | –
21 | Cn1c(=O)c2nc[nH]c2n(C)c1=O [THEOPHYLLINE] | 100% | 144 µM | –
22 | O=c1ccc2ccc(O)cc2o1 [UMBELLIFERONE] | 67% | 449 µM | –
